Data: ChEMBL document CHEMBL4477160, “Methylbenzene-Containing Polyketides from a Streptomyces that Spontaneously Acquired Rifampicin Resistance: Structural Elucidation and Biosynthesis” (J Nat Prod, 2016)
Calls of active or inactive are those of the source.

Assays:
Escherichia coli = test: Antimicrobial activity against Escherichia coli assessed as decrease in cell viability at 1.56 to 100 uM after 24 hrs; assay type: functional, organism-based
Outline: (§1)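 Compounds in DMSO dispensed at a range of concentrations into 384-well plates. Each test strain was grown to OD620 ~0.5, diluted 2000-fold in LB medium and added to the wells. Plates were incubated 24 h at 37 °C. Viability was read as absorbance at 620 nm.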

Micrococcus luteus = test: Antimicrobial activity against Micrococcus luteus assessed as decrease in cell viability at 1.56 to 100 uM after 24 hrs; assay type: functional, organism-based; outline: as §1
Staphylococcus aureus = test: Antimicrobial activity against Staphylococcus aureus assessed as decrease in cell viability at 1.56 to 100 uM after 24 hrs; assay type: functional, organism-based; outline: as §1
Bacillus subtilis = test: Antimicrobial activity against Bacillus subtilis assessed as decrease in cell viability at 1.56 to 100 uM after 24 hrs; assay type: functional, organism-based; outline: as §1
SK-OV-3 = test: Cytotoxicity against human SKOV3 cells assessed as decrease in cell viability at 0.01 to 100 uM after 72 hrs by WST-8 assay; assay type: functional, cell-based
Homo sapiens = species: Homo sapiens; test: Cytotoxicity against human ACC-MESO1 cells assessed as decrease in cell viability at 0.01 to 100 uM after 72 hrs by WST-8 assay; assay type: functional, cell-based
Jurkat = test: Cytotoxicity against human Jurkat cells assessed as decrease in cell viability at 0.01 to 100 uM after 72 hrs by WST-8 assay; assay type: functional, cell-based

Measured: Activity

Cc1ccccc1/C=C/C=C/C=C/C=C/C(=O)NC1=C(O)CCC1=O
inactive: all assays above

Cc1ccccc1/C=C/CCC(=O)NC1=C(O)CCC1=O
inactive: all assays above
